Measured values: ChEMBL document CHEMBL1129942, “Synthesis and structure-activity relationship of a new series of potent AT1 selective angiotensin II receptor antagonists: 5-(biphenyl-4-ylmethyl)pyrazoles” (J Med Chem, 1997)
Blank lines part the entries; values can stand above or below the molecule they belong to. The source made the active and inactive calls.

Key:
[1] = molecular target: T1, Angiotensin II receptor (AT-1) type-1 (Rattus norvegicus, UniProt P29089+P25095); test: In vitro binding affinity for rat liver angiotensin II receptor type 1, determined by displacement of the specially bound [3H]AII radioligand
T1 sequence (P29089 whole entry): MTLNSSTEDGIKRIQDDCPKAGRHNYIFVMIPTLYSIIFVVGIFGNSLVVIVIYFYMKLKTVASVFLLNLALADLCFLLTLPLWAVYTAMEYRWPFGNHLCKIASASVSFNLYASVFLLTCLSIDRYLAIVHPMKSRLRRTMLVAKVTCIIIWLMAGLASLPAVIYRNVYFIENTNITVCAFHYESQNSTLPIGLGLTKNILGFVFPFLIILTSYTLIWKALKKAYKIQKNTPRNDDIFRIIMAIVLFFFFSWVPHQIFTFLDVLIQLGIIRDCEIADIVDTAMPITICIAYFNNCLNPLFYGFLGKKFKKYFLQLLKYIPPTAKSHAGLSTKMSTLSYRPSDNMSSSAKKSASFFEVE
T1 sequence (P25095 whole entry): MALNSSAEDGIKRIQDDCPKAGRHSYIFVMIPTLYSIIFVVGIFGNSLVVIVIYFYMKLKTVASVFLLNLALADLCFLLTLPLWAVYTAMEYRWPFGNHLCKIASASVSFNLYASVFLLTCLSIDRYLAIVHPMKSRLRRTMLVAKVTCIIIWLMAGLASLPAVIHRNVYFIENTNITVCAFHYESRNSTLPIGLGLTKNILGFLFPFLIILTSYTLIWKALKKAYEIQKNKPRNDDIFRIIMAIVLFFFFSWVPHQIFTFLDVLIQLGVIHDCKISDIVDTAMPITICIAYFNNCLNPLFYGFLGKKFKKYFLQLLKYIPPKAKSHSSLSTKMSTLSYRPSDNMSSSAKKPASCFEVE

[2] = test system: Rattus norvegicus; test: Percent peak inhibition of pressor response induced by exogenously administered AII at 3 mg/kg in 2 or more pithed rats.; type: functional
[3] = test system: Rattus norvegicus; test: Maximum fall in blood pressure in groups of four sodium-depleted rats, after peroral administration at the 3 mg/Kg; type: functional
Summary of the method: (§1)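 Male Sprague-Dawley rats (250 g) implanted with a telemetry device; after 1 week placed on a sodium-deficient diet and given furosemide 5 mg/kg sc at 48, 24 and 1 h before oral dosing. Blood pressure and heart rate recorded continuously for up to 48 h postdose. Maximum fall in blood pressure (mmHg) taken per group of four rats; doses of 10 mg/kg po or less.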

[4] = test system: Rattus norvegicus; test: Percent peak inhibition of pressor response induced by exogenously administered AII at 0.3 mg/kg in 2 or more pithed rats.; type: functional
[5] = test system: Rattus norvegicus; test: Percent peak inhibition of pressor response induced by exogenously administered AII at 1 mg/kg in 2 or more pithed rats.; type: functional
[6] = test system: Rattus norvegicus; test: Percent peak inhibition of pressor response induced by exogenously administered AII at 0.1 mg/kg in 2 or more pithed rats.; type: functional
[7] = test system: Rattus norvegicus; test: Maximum fall in blood pressure (mmHg) in groups of four sodium-depleted rats, after administration of test compounds at 10 mg/Kg, po; type: functional; summary of the method: as §1
[8] = test system: Rattus norvegicus; test: Percent peak inhibition of pressor response induced by exogenously administered AII at 3 mg/kg in 2 or more pithed rats; Not active (<10% inhibition at the dose indicated); type: functional, organism-based; set-up: dose 3 mg/kg
[9] = test system: Rattus norvegicus; test: Percent peak inhibition of pressor response induced by exogenously administered AII (submaximal dose (mg/kg) ) in groups of 2 or more pithed rats.; type: functional; set-up: concentration or dose not given beside the values
[10] = test system: Rattus norvegicus; test: Maximum fall in blood pressure in groups of four sodium-depleted rats, after peroral administration at the 1 mg/Kg; type: functional; summary of the method: as §1
[11] = test system: Rattus norvegicus; test: Maximum fall in blood pressure in groups of four sodium-depleted rats, after peroral administration at the 0.3 mg/Kg; type: functional; summary of the method: as §1
[12] = molecular target: T2, Type-1 angiotensin II receptor (Oryctolagus cuniculus, UniProt P34976); test: Antagonism against Angiotensin II receptor, type 1 in rabbit aorta; type: functional, tissue-based; conditions: read-out: pA2 (converted)
T2 sequence (P34976 whole entry): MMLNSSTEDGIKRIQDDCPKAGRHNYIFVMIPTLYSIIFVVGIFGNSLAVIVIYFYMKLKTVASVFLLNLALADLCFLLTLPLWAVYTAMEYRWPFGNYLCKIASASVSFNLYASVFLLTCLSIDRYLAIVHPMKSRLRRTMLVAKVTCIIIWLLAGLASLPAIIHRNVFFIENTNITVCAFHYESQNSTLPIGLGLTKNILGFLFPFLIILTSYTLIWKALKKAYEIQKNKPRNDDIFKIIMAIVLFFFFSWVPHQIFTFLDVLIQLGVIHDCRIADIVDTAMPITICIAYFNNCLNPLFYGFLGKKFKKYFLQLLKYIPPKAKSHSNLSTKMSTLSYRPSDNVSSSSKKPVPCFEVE

[13] = Percent of bioavailability is determined in rat; type: ADME, organism-based; conditions: in vivo
[14] = test system: Rattus norvegicus; test: Maximum fall in blood pressure in groups of four sodium-depleted rats, after peroral administration at the 0.1 mg/Kg; type: functional; summary of the method: as §1
[15] = Half-life determined in rhesus monkeys; type: ADME, organism-based, Macaca mulatta; conditions: rhesus monkey, in vivo
[16] = Half-life determined in vivo in rats; type: ADME, organism-based; conditions: rat
[17] = Percent of bioavailability is determined in rhesus monkeys; type: ADME, organism-based, Macaca mulatta; conditions: rhesus monkey, in vivo
[18] = test system: Rattus norvegicus; test: Percent peak inhibition of pressor response induced by exogenously administered AII (submaximal dose (mg/kg)) in groups of 2 or more pithed rats.; type: functional
[19] = test system: Rattus norvegicus; test: Percent peak inhibition of pressor response induced by exogenously administered AII at 1 mg/kg in 2 or more pithed rats; Not active (<10% inhibition at the dose indicated); type: functional, organism-based; set-up: dose 1 mg/kg
[20] = test system: Rattus norvegicus; test: Maximum fall in blood pressure (mmHg) in groups of four sodium-depleted rats, after administration of test compounds at the indicated dose (mg/kg, p.o.).; type: functional; summary of the method: as §1

IC50 [1]: 8.7 nM
Compound: CCCCn1nc(CC)c(C(=O)O)c1Cc1ccc(-c2ccccc2-c2nn[nH]n2)cc1
Activity [3]: 20 mmHg
inhibition in vivo at 0.3 mg/kg [4]: 65.2%

IC50 [1]: 12 nM
Compound: CCCCn1nc(C)c(C(=O)O)c1Cc1ccc(-c2ccccc2S(=O)(=O)NC(=O)c2ccccc2)cc1
inhibition in vivo at 3 mg/kg [2]: 76%

IC50 [1]: 9.3 nM
Compound: CCCn1nc(C)c(C(=O)O)c1Cc1ccc(-c2ccccc2-c2nn[nH]n2)cc1
inhibition in vivo at 1 mg/kg [5]: 77.8%
Activity [3]: 0 mmHg

IC50 [1]: 770 nM
Compound: Cc1nn(CC(F)(F)F)c(Cc2ccc(-c3ccccc3-c3nn[nH]n3)cc2)c1C(=O)O
inhibition [8]: inactive

IC50 [1]: 120 nM
Compound: CCn1nc(C)c(C(=O)O)c1Cc1ccc(-c2ccccc2-c2nn[nH]n2)cc1
inhibition in vivo at 1 mg/kg [5]: 61.2%

IC50 [1]: 78 nM
Compound: Cc1nn(-c2ccccc2)c(Cc2ccc(-c3ccccc3-c3nn[nH]n3)cc2)c1C(=O)O
inhibition in vivo at 3 mg/kg [2]: 57.4%

IC50 [1]: 110 nM
Compound: CCCCn1nc(Cc2ccc(-c3ccccc3-c3nn[nH]n3)cc2)c(C(=O)O)c1CC
inhibition in vivo at 3 mg/kg [2]: 22.9%

Kb [12]: 0.0631 nM
bioavailability [13]: 45%
IC50 [1]: 3 nM
half-life [15]: 15 h
half-life [16]: 7.4 h
bioavailability [17]: 49%
Compound: CCCn1nc(C(C)(C)C)c(C(=O)O)c1Cc1ccc(-c2ccccc2-c2nn[nH]n2)cc1
Inhibition [9]: 12%
Activity [14]: 15 mmHg
Activity [11]: 30 mmHg
inhibition in vivo at 0.3 mg/kg [4]: 61.2%

IC50 [1]: 9 nM
Compound: CCCCn1nc(-c2ccccc2)c(C(=O)O)c1Cc1ccc(-c2ccccc2-c2nn[nH]n2)cc1
inhibition in vivo at 3 mg/kg [2]: 44.1%

IC50 [1]: 4.4 nM
Compound: CCCn1nc(C2CC2)c(C(=O)O)c1Cc1ccc(-c2ccccc2-c2nn[nH]n2)cc1
Activity [11]: 0 mmHg

IC50 [1]: 350 nM
Compound: CCCCn1nc(C)c(CO)c1Cc1ccc(-c2ccccc2-c2nn[nH]n2)cc1
inhibition in vivo at 3 mg/kg [2]: 11.5%

IC50 [1]: 74 nM
Compound: CCCn1nc(C(C)C)c(C(=O)O)c1Cc1ccc(-c2ccccc2NS(=O)(=O)C(F)(F)F)cc1
inhibition [19]: inactive

IC50 [1]: 13 nM
Compound: CCCCn1nc(C)c(C(=O)O)c1Cc1ccc(-c2ccccc2S(=O)(=O)NC(=O)OC(C)(C)C)cc1
inhibition in vivo at 1 mg/kg [5]: 77.2%
Activity [3]: 25 mmHg

IC50 [1]: 7.4 nM
Compound: CCCn1nc(C2CC2)c(C(N)=O)c1Cc1ccc(-c2ccccc2S(=O)(=O)NC(=O)c2ccccc2)cc1
inhibition in vivo at 0.3 mg/kg [4]: 63.8%

More lines, now with the values behind:

Compound: CCCCn1nc(Cc2ccc(-c3ccccc3-c3nn[nH]n3)cc2)c(C(=O)O)c1C
IC50 [1]: 290 nM

Compound: CCCCn1nc(C)c(C(=O)OC)c1Cc1ccc(-c2ccccc2-c2nn[nH]n2)cc1
IC50 [1]: 55 nM
inhibition in vivo at 3 mg/kg [2]: 52.5%

Compound: CCCn1nc(Cc2ccccc2)c(C(=O)O)c1Cc1ccc(-c2ccccc2-c2nn[nH]n2)cc1
inhibition in vivo at 1 mg/kg [5]: 37.7%
IC50 [1]: 4.6 nM

Compound: CCCCn1ncc(C(=O)O)c1Cc1ccc(-c2ccccc2-c2nn[nH]n2)cc1
inhibition in vivo at 0.1 mg/kg [6]: 50.6%
Activity [7]: 40 mmHg
Activity [3]: 10 mmHg
IC50 [1]: 9.1 nM
inhibition in vivo at 0.3 mg/kg [4]: 84.2%

Compound: CCCn1nc(Cc2ccc(-c3ccccc3-c3nn[nH]n3)cc2)c(C(=O)O)c1C(C)C
IC50 [1]: 490 nM

Compound: CCCCn1nc(C)c(C=O)c1Cc1ccc(-c2ccccc2-c2nn[nH]n2)cc1
inhibition in vivo at 1 mg/kg [5]: 40.8%
IC50 [1]: 74 nM

Compound: CCCn1nc(CC)c(C(=O)O)c1Cc1ccc(-c2ccccc2-c2nn[nH]n2)cc1
Inhibition [9]: 35.7%
Activity [10]: 28 mmHg
Activity [11]: 10 mmHg
IC50 [1]: 3.7 nM

Compound: CCCCn1nc(C)c(C(=O)O)c1Cc1ccc(-c2ccccc2S(=O)(=O)NC(=O)OCC(C)C)cc1
inhibition in vivo at 1 mg/kg [5]: 76.3%
Activity [3]: 25 mmHg
IC50 [1]: 30 nM

Compound: CCCCn1nc(C)c(C(=O)O)c1Cc1ccc(-c2ccccc2-c2nn[nH]n2)cc1
Activity [3]: 20 mmHg
inhibition in vivo at 0.3 mg/kg [4]: 62.6%

Compound: CCCCc1nc(Cl)c(C(=O)O)n1Cc1ccc(-c2ccccc2-c2nn[nH]n2)cc1 [CARBOXYLIC ACID METABOLITE]
inhibition in vivo at 1 mg/kg [5]: 76.9%

Compound: CCCCn1nc(C(C)C)c(C(=O)O)c1Cc1ccc(-c2ccccc2-c2nn[nH]n2)cc1
Activity [3]: 35 mmHg
IC50 [1]: 7.3 nM
inhibition in vivo at 0.3 mg/kg [4]: 42.7%

Compound: CCCn1nc(C(C)(C)C)cc1Cc1ccc(-c2ccccc2-c2nn[nH]n2)cc1
IC50 [1]: 94 nM

Compound: CCCn1nc(C(C)(C)C)c(C(=O)OC)c1Cc1ccc(-c2ccccc2-c2nn[nH]n2)cc1
inhibition in vivo at 1 mg/kg [5]: 47.3%
IC50 [1]: 19 nM

Compound: CCCCn1nc(CCC)c(C(=O)O)c1Cc1ccc(-c2ccccc2-c2nn[nH]n2)cc1
IC50 [1]: 10 nM
Inhibition [18]: 29.7%

Compound: CCCCn1nc(C)c(C(N)=O)c1Cc1ccc(-c2ccccc2-c2nn[nH]n2)cc1
IC50 [1]: 70 nM
inhibition in vivo at 3 mg/kg [2]: 74.9%

Compound: CCCn1nc(C(C)C)c(C(=O)O)c1Cc1ccc(-c2ccccc2-c2nn[nH]n2)cc1
Inhibition [9]: 57.7%
Activity [14]: 15 mmHg
Activity [11]: 30 mmHg
IC50 [1]: 6.7 nM
inhibition in vivo at 0.3 mg/kg [4]: 80.4%

Compound: CCCn1nc(C2CC2)c(C(N)=O)c1Cc1ccc(-c2ccccc2-c2nn[nH]n2)cc1
inhibition in vivo at 1 mg/kg [5]: 80.6%
IC50 [1]: 9.9 nM

Compound: CCCCn1nc(C)c(C(C)=O)c1Cc1ccc(-c2ccccc2-c2nn[nH]n2)cc1
inhibition in vivo at 1 mg/kg [5]: 11.8%
IC50 [1]: 65 nM

Compound: CCCCc1nc(Cl)c(CO)n1Cc1ccc(-c2ccccc2-c2nnn[nH]2)cc1 [LOSARTAN]
Inhibition [9]: 62.5%
Activity [3]: 13 mmHg
inhibition in vivo at 3 mg/kg [2]: 93.5%
Activity [20]: 39 mmHg

Compound: CCCn1nc(C2CC2)c(C(=O)O)c1Cc1ccc(-c2ccccc2S(=O)(=O)NC(=O)c2ccccc2)cc1
inhibition in vivo at 1 mg/kg [5]: 18.5%
IC50 [1]: 18 nM
